According to ChEMBL document CHEMBL1123602, “Synthesis and biological properties of N3-(4-methoxyfumaroyl)-L-2,3-diaminopropanoic acid dipeptides, a novel group of antimicrobial agents” (1987):
In brackets after ≈: the same amount, converted by molar mass.

How the values were obtained:
Shigella sonnei [1] = assay: Antimicrobial activity against the strain of Shigella sonnei(433); type: functional
In short: (§1)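 Agar dilution MIC on minimal agar Davis medium with 0.1% yeast extract and 0.1% casamino acids containing compound at 200 to 0.2 μg/mL (twofold steps). Cells at 10⁵ cfu/mL were loop-applied to the surface and incubated 24 h at 37 °C. Plates were read visually; MIC is the lowest concentration giving complete growth inhibition.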

Escherichia coli = assay: Antimicrobial activity against the strain of Escherichia coli(ATCC 9637); type: functional; in short: as §1
Bacillus pumilus [2] = assay: Antimicrobial activity against the strain of Bacillus pumilus(1697); type: functional; in short: as §1
Candida albicans [3] = assay: Antimicrobial activity against the strain of Candida albicans(AMB 25); type: functional
In short: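 MIC by serial twofold dilution, 200 to 0.2 μg/mL, in YNB with 1% glucose. The inoculum was 10⁴ cfu/mL of an overnight culture grown in the same medium, incubated 48 h at 30 °C. Growth was read turbidimetrically; MIC is the lowest concentration giving complete growth inhibition.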

Staphylococcus aureus = assay: Antimicrobial activity against the strain of Staphylococcus aureus (209P); type: functional; in short: as §1
Candida albicans [4] = assay: Antifungal activity against Candida albicans ATCC 26278 strain in YNB medium after incorporation of 10 ug per disk.; type: functional
In short: (§2)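 C. albicans disk diffusion. YNB medium with 1% glucose and 1% agar was seeded with 10⁴ cfu/mL cells from an overnight Sabouraud culture and poured into dishes. Water-dissolved peptide was loaded onto 6.35-mm paper disks, which were placed on the agar. Zones of inhibition were measured after 48 h at 30 °C.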

Candida albicans [5] = assay: Antifungal activity against Candida albicans ATCC 26278 strain in medium after incorporation of 10 nmol of Met-Val dipeptide antagonist per disk.; type: functional
In short: (§3)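 Disk diffusion with the antagonist (GlcNAc or dipeptide) applied to the same 6.35-mm disk as the FMDP dipeptide. Base layer is YNB with 1% glucose and 1% agar, seeded with 10⁴ cfu/mL C. albicans from an overnight Sabouraud culture. Peptides were dissolved in water. Inhibition zones were measured after 48 h at 30 °C.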

Candida albicans [6] = assay: Antifungal activity against Candida albicans ATCC 26278 strain in medium after incorporation of 10 nmol of Leu-Met dipeptide antagonist per disk.; type: functional; in short: as §3
Candida albicans [7] = assay: Antifungal activity against Candida albicans ATCC 26278 strain in medium after incorporation of 10 nmol of GlcNAc antagonist per disk.; type: functional; in short: as §3
Candida albicans [8] = assay: Antifungal activity against Candida albicans ATCC 26278 strain in YNB medium after incorporation of 20 ug per disk.; type: functional; in short: as §2
Bacillus pumilus [9] = assay: Antibacterial activity against Bacillus pumilus CCM 1697 strain in medium after incorporation of 10 nmol of Met-Val dipeptide antagonist per disk.
Bacillus pumilus [10] = assay: Antibacterial activity against Bacillus pumilus CCM 1697 strain in medium*after incorporation of 10 nmol of GlcNAc antagonist per disk.
Shigella sonnei [11] = assay: Antibacterial activity against Shigella sonnei 433 strain in medium after incorporation of 10 nmol of GlcNAc antagonist per disk.
Bacillus pumilus [12] = assay: Antibacterial activity against Bacillus pumilus CCM 1697 strain in medium after incorporation of 10 nmol of Leu-Met dipeptide antagonist per disk.
Shigella sonnei [13] = assay: Antibacterial activity against Shigella sonnei 433 strain in medium after incorporation of 10 nmol of Met-Val dipeptide antagonist per disk.
Shigella sonnei [14] = assay: Antibacterial activity against Shigella sonnei 433 strain in medium after incorporation of 10 nmol of Leu-Met dipeptide antagonist per disk.
Candida albicans [15] = assay: Activity against Candida albicans ATCC 26278 strain in YNB medium after incorporation of 10 ug per disk expressed as zone size; type: functional; in short: as §2
Candida albicans [16] = assay: Activity against Candida albicans ATCC 26278 strain in YNB medium after incorporation of 20 ug per disk expressed as zone size; type: functional; in short: as §2

Row | Compound | MIC (Shigella sonnei [1]) [mg/L] | MIC (Escherichia coli) [mg/L] | MIC (Bacillus pumilus [2]) [mg/L] | MIC (Candida albicans [3]) [mg/L] | MIC (Staphylococcus aureus) [mg/L] | other results
1 | COC(=O)/C=C/C(=O)NC[C@@H](N)C(=O)N[C@@H](Cc1ccc(O)cc1)C(=O)O | > 200 | > 200 | > 200 | 25 (≈ 65.9 µM) | > 200 | 
2 | COC(=O)/C=C/C(=O)NC[C@@H](N)C(=O)N[C@@H](CCSC)C(=O)O | > 200 | > 200 | > 200 | 1.56 (≈ 4.49 µM) | > 200 | Zone size (Candida albicans [4]): 31 mm; Zone size (Candida albicans [5]): 0 mm; Zone size (Candida albicans [6]): 0 mm; Zone size (Candida albicans [7]): 0 mm; Zone size (Candida albicans [8]): 35 mm
3 | Nc1nc(=O)[nH]cc1F [FLUCYTOSINE] |  |  |  |  |  | Zone size (Candida albicans [4]): 35 mm; Zone size (Candida albicans [8]): 39 mm
4 | CCC[C@H](N)C(=O)N[C@H](CNC(=O)/C=C/C(=O)OC)C(=O)O | 3.12 (≈ 9.89 µM) | 100 (≈ 317 µM) | 0.4 (≈ 1.27 µM) | 0.4 (≈ 1.27 µM) | 12.5 (≈ 39.6 µM) | Zone size (Candida albicans [4]): 40 mm; Zone size (Candida albicans [8]): 42 mm
5 | Clc1ccc(COC(Cn2ccnc2)c2ccc(Cl)cc2Cl)c(Cl)c1 (stereo unspecified) [MICONAZOLE] |  |  |  |  |  | Zone size (Candida albicans [15]): 27 mm; Zone size (Candida albicans [16]): 32 mm
6 | COC(=O)/C=C/C(=O)NC[C@@H](N)C(=O)N[C@@H](Cc1ccccc1)C(=O)O | > 200 | > 200 | > 200 | 1.56 (≈ 4.29 µM) | > 200 | 
7 | C[C@@H]([C@H](N)C(=O)N[C@H](C(=O)O)[C@H]1O[C@@H](n2ccc(=O)[nH]c2=O)[C@H](O)[C@@H]1O)[C@H](O)c1ccc(O)cn1.C[C@@H]([C@H](N)C(=O)N[C@H](C(=O)O)[C@H]1O[C@H](n2cc(C=O)nc2O)[C@H](O)[C@@H]1O)[C@H](O)c1ccc(O)cn1 |  |  |  |  |  | Zone size (Candida albicans [15]): 25 mm; Zone size (Candida albicans [16]): 28 mm
8 | COC(=O)/C=C/C(=O)NC[C@@H](N)C(=O)O | > 200 | > 200 | > 200 | > 200 | > 200 | 
9 | Clc1ccccc1C(c1ccccc1)(c1ccccc1)n1ccnc1 [CLOTRIMAZOLE] |  |  |  |  |  | Zone size (Candida albicans [4]): 17 mm; Zone size (Candida albicans [8]): 21 mm
10 | COC(=O)/C=C/C(=O)NC[C@@H](NC(=O)[C@@H](N)CCCCN)C(=O)O | > 200 | > 200 | 100 (≈ 290 µM) | > 200 | > 200 | 

Second part, led by results:

Row | MIC (Shigella sonnei [1]) [mg/L] | MIC (Escherichia coli) [mg/L] | MIC (Bacillus pumilus [2]) [mg/L] | MIC (Candida albicans [3]) [mg/L] | MIC (Staphylococcus aureus) [mg/L] | Compound | other results
11 | > 200 | > 200 | > 200 | > 200 | > 200 | COC(=O)/C=C/C(=O)NC[C@@H](N)C(=O)NCC(=O)O | 
12 | 3.12 (≈ 10.9 µM) | 100 (≈ 348 µM) | 1.56 (≈ 5.43 µM) | 0.8 (≈ 2.78 µM) | 50 (≈ 174 µM) | COC(=O)/C=C/C(=O)NC[C@@H](NC(=O)[C@H](C)N)C(=O)O | 
13 | 3.12 (≈ 8.98 µM) | 100 (≈ 288 µM) | 3.12 (≈ 8.98 µM) | 0.8 (≈ 2.3 µM) | 50 (≈ 144 µM) | COC(=O)/C=C/C(=O)NC[C@@H](NC(=O)[C@@H](N)CCSC)C(=O)O | 
14 | 1.56 (≈ 4.74 µM) | 100 (≈ 304 µM) | 1.56 (≈ 4.74 µM) | 0.8 (≈ 2.43 µM) | 12.5 (≈ 38 µM) | COC(=O)/C=C/C(=O)NC[C@@H](NC(=O)[C@@H](N)CC(C)C)C(=O)O | Zone size (Candida albicans [4]): 39 mm; Zone size (Candida albicans [5]): 0 mm; Zone size (Candida albicans [6]): 0 mm; Zone size (Candida albicans [7]): 0 mm; Zone size (Candida albicans [8]): 41 mm
15 | 3.12 (≈ 9.47 µM) | 100 (≈ 304 µM) | 0.4 (≈ 1.21 µM) | 0.8 (≈ 2.43 µM) | 25 (≈ 75.9 µM) | CCCC[C@H](N)C(=O)N[C@H](CNC(=O)/C=C/C(=O)OC)C(=O)O | Zone size (Bacillus pumilus [9]): 0 mm; Zone size (Bacillus pumilus [10]): 0 mm; Zone size (Shigella sonnei [11]): 0 mm; Zone size (Bacillus pumilus [12]): 0 mm; Zone size (Shigella sonnei [13]): 10 mm; Zone size (Shigella sonnei [14]): 11 mm
16 | 50 (≈ 183 µM) | > 100 | 25 (≈ 91.5 µM) | 12.5 (≈ 45.7 µM) | > 200 | COC(=O)/C=C/C(=O)NC[C@@H](NC(=O)CN)C(=O)O | 
17 | 25 (≈ 65.9 µM) | > 200 | 12.5 (≈ 32.9 µM) | 50 (≈ 132 µM) | 100 (≈ 264 µM) | COC(=O)/C=C/C(=O)NC[C@@H](NC(=O)[C@@H](N)Cc1ccc(O)cc1)C(=O)O | 
18 | > 200 | > 200 | > 200 | > 200 | > 200 | COC(=O)/C=C/C(=O)NC[C@@H](N)C(=O)N[C@H](CNC(=O)/C=C/C(=O)OC)C(=O)O | 
19 | 12.5 (≈ 34.4 µM) | > 200 | 6.25 (≈ 17.2 µM) | 12.5 (≈ 34.4 µM) | 100 (≈ 275 µM) | COC(=O)/C=C/C(=O)NC[C@@H](NC(=O)[C@@H](N)Cc1ccccc1)C(=O)O | 
20 | 1.56 (≈ 4.95 µM) | 100 (≈ 317 µM) | 0.8 (≈ 2.54 µM) | 1.56 (≈ 4.95 µM) | 12.5 (≈ 39.6 µM) | COC(=O)/C=C/C(=O)NC[C@@H](NC(=O)[C@@H](N)C(C)C)C(=O)O | 
21 | > 200 | > 200 | > 200 | 6.25 (≈ 19.8 µM) | 100 (≈ 317 µM) | CCC[C@H](NC(=O)[C@H](N)CNC(=O)/C=C/C(=O)OC)C(=O)O | 
22 | > 200 | > 200 | > 200 | 3.12 (≈ 9.47 µM) | 100 (≈ 304 µM) | COC(=O)/C=C/C(=O)NC[C@@H](N)C(=O)N[C@@H](CC(C)C)C(=O)O | 
23 | > 200 | > 200 | > 200 | 3.12 (≈ 10.9 µM) | > 200 | COC(=O)/C=C/C(=O)NC[C@@H](N)C(=O)N[C@@H](C)C(=O)O | 
24 | > 200 | > 200 | > 200 | 6.25 (≈ 19.8 µM) | 100 (≈ 317 µM) | COC(=O)/C=C/C(=O)NC[C@@H](N)C(=O)N[C@H](C(=O)O)C(C)C | 
